# Test results: ChEMBL document CHEMBL1142981, “Identification and synthesis of a novel selective partial PPARdelta agonist with full efficacy on lipid metabolism in vitro and in vivo” (J Med Chem, 2007)
# pEC50: −log10 of the molar value.
# Legend:
# [1] = target: T1, Peroxisome proliferator-activated receptor alpha (Homo sapiens) (UniProt Q07869); test: Activity at human liver PPAR alpha expressed in HEK293 cells by GAL4 transactivation assay relative to NNC61-4655; format: cell-based
# T1 sequence (whole entry): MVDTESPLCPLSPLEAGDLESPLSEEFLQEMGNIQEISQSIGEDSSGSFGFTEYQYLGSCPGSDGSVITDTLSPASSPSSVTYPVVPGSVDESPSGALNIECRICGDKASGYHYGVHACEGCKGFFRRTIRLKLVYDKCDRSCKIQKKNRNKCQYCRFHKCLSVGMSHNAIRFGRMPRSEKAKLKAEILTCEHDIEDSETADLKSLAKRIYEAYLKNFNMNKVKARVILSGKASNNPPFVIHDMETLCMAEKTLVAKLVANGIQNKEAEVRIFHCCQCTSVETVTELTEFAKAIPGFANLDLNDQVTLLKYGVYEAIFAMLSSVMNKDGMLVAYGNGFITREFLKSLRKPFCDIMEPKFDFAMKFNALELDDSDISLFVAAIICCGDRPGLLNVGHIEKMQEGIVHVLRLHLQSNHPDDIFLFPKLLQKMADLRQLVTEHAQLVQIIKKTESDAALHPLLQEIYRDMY
# [2] = test system: L6; test: Effect on fatty acid oxidation in rat L6 cells; format: functional, cell-based
# Outline: (§1)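 Rat L6 myoblasts differentiated 5 days in 2% serum, then treated 42 h with compound (refreshed at 24 h), followed by 6 h with 0.4 mM palmitate containing [9,10-3H]-palmitic acid on 2% fatty-acid-free BSA. Stopped with 10% TCA; released 3H-H2O collected by overnight equilibration at 50 °C and counted.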
# [3] = test system: L6; test: Effect on increase in fatty acid oxidation in rat L6 cells relative to GW-501516; format: functional; design: concentration or dose not given beside the values; outline: as §1
# [4] = Clearance in Sprague-Dawley rat at 1.18 mg/kg, iv; format: ADME, organism-based; design: dose 1.18 mg/kg, route intravenous; conditions: in vivo
# Outline: (§2)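 Male SD rats dosed once i.v. or p.o. (n = 8 per route), vehicle 5% ethanol, 10% HPCD, phosphate buffer pH 7.5-8.0. One animal sacrificed at each of 5, 15, 30, 60, 90, 120, 240 and 360 min; EDTA plasma analysed by high turbulence LC-MS/MS. Each data point represents one animal.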
# [5] = Volume of distribution in Sprague-Dawley rat at 1.18 mg/kg, iv; format: ADME, organism-based; design: dose 1.18 mg/kg, route intravenous; conditions: in vivo, read-out: Vss
# Outline: (§3)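 Male SD rats received a single p.o. or i.v. dose (n = 8 per route) in 5% ethanol, 10% HPCD and phosphate buffer, pH 7.5-8.0. At 5, 15, 30, 60, 90, 120, 240 and 360 min one rat was sacrificed per time point. EDTA plasma was assayed by high turbulence LC-MS/MS. Cmax and bioavailability were taken from oral dosing; volume of distribution is at steady state.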
# [6] = Half life in Sprague-Dawley rat at 2.35 mg/kg, po; format: ADME, organism-based; design: dose 2.35 mg/kg, route oral; conditions: in vivo; outline: as §2
# [7] = target: T2, Peroxisome proliferator-activated receptor alpha (Homo sapiens, UniProt Q07869); test: Activity at human liver PPAR alpha expressed in HEK293 cells by PPAR-GAL4 transactivation assay; format: cell-based
# T2 sequence (Q07869 whole entry): T1 sequence (whole entry)
# [8] = target: T3, Peroxisome proliferator-activated receptor gamma (Homo sapiens, UniProt P37231); format: cell-based, HEK293
# T3 sequence (P37231 whole entry): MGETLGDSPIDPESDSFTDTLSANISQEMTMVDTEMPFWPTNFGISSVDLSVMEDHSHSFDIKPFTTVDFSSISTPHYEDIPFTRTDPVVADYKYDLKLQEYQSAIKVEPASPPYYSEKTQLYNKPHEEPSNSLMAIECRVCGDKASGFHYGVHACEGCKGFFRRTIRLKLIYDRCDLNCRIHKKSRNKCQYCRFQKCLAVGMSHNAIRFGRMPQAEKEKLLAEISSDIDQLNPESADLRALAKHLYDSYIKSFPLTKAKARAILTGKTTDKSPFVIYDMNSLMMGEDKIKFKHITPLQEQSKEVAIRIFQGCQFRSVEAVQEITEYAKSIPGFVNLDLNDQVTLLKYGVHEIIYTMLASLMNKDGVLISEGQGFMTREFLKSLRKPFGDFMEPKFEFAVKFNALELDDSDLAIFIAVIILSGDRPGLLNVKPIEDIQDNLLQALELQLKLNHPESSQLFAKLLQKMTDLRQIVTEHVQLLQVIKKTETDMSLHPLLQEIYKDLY
# [9] = Plasma Cmax in Sprague-Dawley rat at 2.35 mg/kg, po; format: ADME, organism-based; design: dose 2.35 mg/kg, route oral; outline: as §3
# [10] = Oral bioavailability in Sprague-Dawley rat at 2.35 mg/kg; format: ADME, organism-based; conditions: in vivo; outline: as §3
# [11] = target: T4, Peroxisome proliferator-activated receptor delta (Homo sapiens, UniProt Q03181)
# T4 sequence (Q03181 whole entry): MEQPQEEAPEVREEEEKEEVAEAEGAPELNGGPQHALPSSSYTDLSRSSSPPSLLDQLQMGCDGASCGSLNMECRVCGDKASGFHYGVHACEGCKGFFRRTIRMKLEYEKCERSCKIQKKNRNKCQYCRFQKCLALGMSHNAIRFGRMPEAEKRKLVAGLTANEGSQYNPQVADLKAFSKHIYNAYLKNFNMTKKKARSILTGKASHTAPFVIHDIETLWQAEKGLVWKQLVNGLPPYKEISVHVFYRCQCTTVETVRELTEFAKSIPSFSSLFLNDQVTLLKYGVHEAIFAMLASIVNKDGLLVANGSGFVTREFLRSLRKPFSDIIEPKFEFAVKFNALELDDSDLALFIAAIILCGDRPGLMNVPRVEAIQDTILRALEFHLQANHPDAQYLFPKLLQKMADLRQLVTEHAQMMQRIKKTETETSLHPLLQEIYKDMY
# [12] = Clearance in Sprague-Dawley rat at 0.20 mg/kg, iv; format: ADME, organism-based; design: dose 0.2 mg/kg, route intravenous; conditions: in vivo, 0.2 mg/kg; outline: as §2
# [13] = Volume of distribution in Sprague-Dawley rat at 0.20 mg/kg, iv; format: ADME, organism-based; design: dose 0.2 mg/kg, route intravenous; conditions: in vivo, 0.2 mg/kg, read-out: Vss; outline: as §3
# [14] = Half life in Sprague-Dawley rat at 0.45 mg/kg, po; format: ADME, organism-based; design: dose 0.45 mg/kg, route oral; conditions: in vivo
# Outline: (§4)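 Male SD rats, single oral dose in 5% ethanol/10% HPCD/phosphate buffer pH 7.5-8.0, n = 8. One animal was killed at each of 5, 15, 30, 60, 90, 120, 240 and 360 min. EDTA plasma was analysed by turbulent-flow LC-MS/MS. Cmax, half-life and oral bioavailability were taken from the plasma curves, with bioavailability using a parallel i.v. arm.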
# [15] = Plasma Cmax in Sprague-Dawley rat at 0.45 mg/kg, po; format: ADME, organism-based; design: dose 0.45 mg/kg, route oral; outline: as §4
# [16] = Half life in Sprague-Dawley rat at 0.43 mg/kg, po; format: ADME, organism-based; design: dose 0.43 mg/kg, route oral; conditions: in vivo; outline: as §2
# [17] = Plasma Cmax in Sprague-Dawley rat at 0.43 mg/kg, po; format: ADME, organism-based; design: dose 0.43 mg/kg, route oral; outline: as §3
Efficacy [1] [%],pEC50 [7],pEC50 [11],clearance [12] [L/h/kg],Vd [13] [L/kg],half-life [14] [h],Cmax [15] [µg/mL],half-life [16] [h],Cmax [17] [µg/mL],Structure (SMILES),pEC50 [2],Activity [3] [%],clearance [4] [L/h/kg],Vd [5] [L/kg],half-life [6] [h],pEC50 [8],Cmax [9] [µg/mL],bioavailability [10] [%]
> 24,,,,,,,,,CN(CCOc1ccc(CC2SC(=O)NC2=O)cc1)c1ccccn1 (centres undefined) [ROSIGLITAZONE],5.30,58,,,,,,
< 10,,5.23,1.62,5.3,15.9,0.051,,,O=C(O)CCc1cccc(OCC=C(c2ccc(Br)cc2)c2ccc(Br)cc2)c1,6.21,59,,,,,,
> 19,< 5.00,6.08,,,2.55,0.419,,,O=C(O)Cc1cccc(OCC=C(c2ccc(Br)cc2)c2ccc(Br)cc2)c1,6.65,78,,,,< 5.00,,
> 14,< 5.00,5.96,0.36,1.4,,,7.45,0.252,O=C(O)Cc1ccc(OCC=C(c2ccc(Br)cc2)c2ccc(Br)cc2)cc1,6.69,62,,,,,,

Structure (SMILES),Efficacy [1] [%],pEC50 [7],pEC50 [11],clearance [12] [L/h/kg],Vd [13] [L/kg],half-life [14] [h],Cmax [15] [µg/mL],half-life [16] [h],Cmax [17] [µg/mL],pEC50 [2],Activity [3] [%],clearance [4] [L/h/kg],Vd [5] [L/kg],half-life [6] [h],pEC50 [8],Cmax [9] [µg/mL],bioavailability [10] [%]
Cc1cc(SCC=C(c2ccc(Br)cc2)c2ccc(Br)cc2)ccc1OCC(=O)O,> 22,< 5.00,7.77,,,,,,,8.52,75,0.6,0.9,2.52,< 5.00,0.887,95
